This passage reports IC50 results from ChEMBL document CHEMBL1148382, “Synthesis and structure-activity relationship for a novel class of potent and selective carbamoyl-triazole based inhibitors of hormone sensitive lipase” (J Med Chem, 2004).

Experiment [1] concerns the target T1, Acetylcholinesterase (Homo sapiens, UniProt P22303). Nature of the experiment: Inhibitory concentration against acetylcholinesterase.
For a further experiment, the target named is T2, Hormone-sensitive lipase (Homo sapiens, UniProt Q05469).
T2 sequence (Q05469 whole entry): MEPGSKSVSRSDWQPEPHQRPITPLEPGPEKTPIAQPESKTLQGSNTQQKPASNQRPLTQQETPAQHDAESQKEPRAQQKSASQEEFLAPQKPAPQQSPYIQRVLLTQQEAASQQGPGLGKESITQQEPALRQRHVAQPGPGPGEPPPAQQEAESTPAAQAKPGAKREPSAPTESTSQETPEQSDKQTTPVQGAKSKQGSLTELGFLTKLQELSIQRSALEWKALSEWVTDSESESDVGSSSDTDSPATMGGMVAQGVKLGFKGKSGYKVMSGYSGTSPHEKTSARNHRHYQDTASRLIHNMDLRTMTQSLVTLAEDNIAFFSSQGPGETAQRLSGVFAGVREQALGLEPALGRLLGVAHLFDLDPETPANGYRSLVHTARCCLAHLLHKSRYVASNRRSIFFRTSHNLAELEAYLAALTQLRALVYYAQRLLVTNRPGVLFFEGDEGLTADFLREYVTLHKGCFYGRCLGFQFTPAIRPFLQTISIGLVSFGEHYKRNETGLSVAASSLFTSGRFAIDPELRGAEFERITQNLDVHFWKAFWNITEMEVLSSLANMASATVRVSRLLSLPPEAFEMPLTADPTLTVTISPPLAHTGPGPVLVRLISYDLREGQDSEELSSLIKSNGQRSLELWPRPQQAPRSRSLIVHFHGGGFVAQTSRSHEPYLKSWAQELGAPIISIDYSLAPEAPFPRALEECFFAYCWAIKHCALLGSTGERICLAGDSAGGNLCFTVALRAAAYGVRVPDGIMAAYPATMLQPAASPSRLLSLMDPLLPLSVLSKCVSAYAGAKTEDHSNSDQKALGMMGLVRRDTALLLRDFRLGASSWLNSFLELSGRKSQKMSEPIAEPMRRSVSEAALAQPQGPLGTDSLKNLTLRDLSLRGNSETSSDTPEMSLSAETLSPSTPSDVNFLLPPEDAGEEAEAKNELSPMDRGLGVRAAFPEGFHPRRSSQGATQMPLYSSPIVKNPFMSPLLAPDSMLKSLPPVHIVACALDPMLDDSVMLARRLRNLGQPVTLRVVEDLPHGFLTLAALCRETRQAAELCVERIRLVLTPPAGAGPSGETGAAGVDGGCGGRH
Put plainly: Inhibition of hormone sensitive lipase (HSL).

For the next experiment, the target named is Cholinesterase (Homo sapiens, UniProt P06276). Nature of the experiment: Inhibitory concentration against butyrylcholinesterase.
Experiment [2] deals with T3, Hepatic triacylglycerol lipase (Homo sapiens, UniProt P11150).
T3 sequence (P11150 whole entry): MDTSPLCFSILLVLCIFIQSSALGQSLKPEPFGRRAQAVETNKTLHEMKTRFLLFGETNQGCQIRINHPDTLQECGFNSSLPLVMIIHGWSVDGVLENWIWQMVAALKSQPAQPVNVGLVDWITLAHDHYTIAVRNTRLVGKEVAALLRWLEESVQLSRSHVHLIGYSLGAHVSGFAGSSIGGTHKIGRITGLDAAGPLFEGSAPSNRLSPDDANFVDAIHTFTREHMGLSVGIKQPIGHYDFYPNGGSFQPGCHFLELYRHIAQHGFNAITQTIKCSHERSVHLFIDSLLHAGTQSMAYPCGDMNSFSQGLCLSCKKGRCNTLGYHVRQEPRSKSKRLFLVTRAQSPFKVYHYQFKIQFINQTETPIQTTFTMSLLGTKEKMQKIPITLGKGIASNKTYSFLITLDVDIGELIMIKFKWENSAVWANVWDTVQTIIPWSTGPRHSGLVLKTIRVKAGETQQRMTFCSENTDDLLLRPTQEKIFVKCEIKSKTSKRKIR
Put plainly: Compound was tested to inhibit hepatic lipase (HL). Summed up:
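Emulsion assay with a fluorochrome (NBD)-labeled triacylglyceride in phosphatidylcholine/phosphatidylinositol 3:1 micelles, diluted in PED-BSA buffer pH 7.0. HL (1 μg/mL) and inhibitor in DOC buffer (10 mM TRIS-HCl pH 8.5, 5 mM deoxycholate) preincubated 70 min at 25 °C, then added with NaCl and TRIS pH 8.5. Fluorescence (ex 450/em 545 nm) read at 0 and 120 min, 37 °C. Inhibitor top concentration 100 μM, six 5-fold dilutions, duplicates; sigmoidal variable-slope IC50 fit.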

Experiment [3] addresses T4, Pancreatic triacylglycerol lipase (Homo sapiens, UniProt P16233).
T4 sequence (P16233 whole entry): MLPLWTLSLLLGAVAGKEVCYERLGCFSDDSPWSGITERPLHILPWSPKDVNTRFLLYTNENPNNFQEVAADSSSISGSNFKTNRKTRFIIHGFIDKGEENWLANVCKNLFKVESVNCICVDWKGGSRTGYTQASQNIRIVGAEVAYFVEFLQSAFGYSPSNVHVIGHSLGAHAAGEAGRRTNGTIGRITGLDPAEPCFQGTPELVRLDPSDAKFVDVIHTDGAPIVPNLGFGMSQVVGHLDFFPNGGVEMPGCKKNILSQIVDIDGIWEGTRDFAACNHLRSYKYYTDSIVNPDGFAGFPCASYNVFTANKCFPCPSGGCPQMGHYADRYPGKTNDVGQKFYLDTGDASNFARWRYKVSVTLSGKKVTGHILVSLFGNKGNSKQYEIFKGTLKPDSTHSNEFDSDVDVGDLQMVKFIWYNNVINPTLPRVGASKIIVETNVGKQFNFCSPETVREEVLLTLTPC
Nature of the experiment: Compound was tested to inhibit pancreatic lipase (PL). The procedure, abridged:
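PL (1 μg/mL) plus colipase (5 μg/mL) preincubated with inhibitor 40 min at 25 °C. Then combined with TRIS buffer pH 8.0 (NaCl, 1 mM NaTDC) and labeled triacylglyceride emulsion prepared in TRIS pH 8.0 with 8 mM NaTDC, 0.3 M NaCl, 2 mM CaCl2. Fluorescence (ex 450/em 545 nm) read at 0 and 60 min, 37 °C. Six concentrations from 100 μM in 5-fold steps, duplicates; sigmoidal IC50 fit.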

Experiment [4] concerns the target Lipoprotein lipase (Bos taurus) (UniProt P11151). Put plainly: Compound was tested to inhibit lipoprotein lipase (LPL).
The target of experiment [5] is T1, Acetylcholinesterase. Put plainly: Inhibitory concentration against acetylcholinesterase; non classical inhibitor, maximum HSL inhibition of […]%.

pIC50: −log10 of the molar value. Where only a bound is given, the exact number is not on record here.

Broadly, the pIC50 is the IC50 on a negative log10 scale, so that one unit is a factor of ten.

Lipoprotein lipase (Bos taurus), sequence (P11151 whole entry, looked up): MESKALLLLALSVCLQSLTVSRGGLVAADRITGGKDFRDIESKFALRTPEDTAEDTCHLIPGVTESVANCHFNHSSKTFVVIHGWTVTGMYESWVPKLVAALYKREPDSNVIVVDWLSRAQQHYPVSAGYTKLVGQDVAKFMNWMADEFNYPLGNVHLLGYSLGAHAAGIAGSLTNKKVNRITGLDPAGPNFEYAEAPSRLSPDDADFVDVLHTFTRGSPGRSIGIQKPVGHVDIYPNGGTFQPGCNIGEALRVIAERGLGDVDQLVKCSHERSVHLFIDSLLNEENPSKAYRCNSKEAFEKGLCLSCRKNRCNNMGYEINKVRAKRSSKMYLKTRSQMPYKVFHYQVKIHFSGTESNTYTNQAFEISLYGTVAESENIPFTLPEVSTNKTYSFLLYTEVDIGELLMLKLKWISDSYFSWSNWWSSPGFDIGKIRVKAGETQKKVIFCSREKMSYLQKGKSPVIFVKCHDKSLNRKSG
T1 sequence (P22303 whole entry): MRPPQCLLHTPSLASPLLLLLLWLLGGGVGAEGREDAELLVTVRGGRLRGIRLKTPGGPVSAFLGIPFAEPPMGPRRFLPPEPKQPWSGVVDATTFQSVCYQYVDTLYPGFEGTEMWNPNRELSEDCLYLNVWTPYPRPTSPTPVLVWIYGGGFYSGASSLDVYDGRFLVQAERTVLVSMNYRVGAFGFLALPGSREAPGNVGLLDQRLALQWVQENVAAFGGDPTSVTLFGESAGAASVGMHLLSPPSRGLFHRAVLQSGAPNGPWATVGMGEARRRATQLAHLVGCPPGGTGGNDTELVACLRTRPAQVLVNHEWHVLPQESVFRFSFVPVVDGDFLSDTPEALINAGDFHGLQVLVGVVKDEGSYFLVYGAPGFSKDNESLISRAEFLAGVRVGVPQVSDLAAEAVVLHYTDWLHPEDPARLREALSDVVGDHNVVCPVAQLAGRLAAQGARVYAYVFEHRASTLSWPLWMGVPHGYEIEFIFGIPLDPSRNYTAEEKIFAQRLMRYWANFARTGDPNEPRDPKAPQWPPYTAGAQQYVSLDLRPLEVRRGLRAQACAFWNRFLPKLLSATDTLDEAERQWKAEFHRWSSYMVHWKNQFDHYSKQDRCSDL
Cholinesterase, sequence (P06276 whole entry): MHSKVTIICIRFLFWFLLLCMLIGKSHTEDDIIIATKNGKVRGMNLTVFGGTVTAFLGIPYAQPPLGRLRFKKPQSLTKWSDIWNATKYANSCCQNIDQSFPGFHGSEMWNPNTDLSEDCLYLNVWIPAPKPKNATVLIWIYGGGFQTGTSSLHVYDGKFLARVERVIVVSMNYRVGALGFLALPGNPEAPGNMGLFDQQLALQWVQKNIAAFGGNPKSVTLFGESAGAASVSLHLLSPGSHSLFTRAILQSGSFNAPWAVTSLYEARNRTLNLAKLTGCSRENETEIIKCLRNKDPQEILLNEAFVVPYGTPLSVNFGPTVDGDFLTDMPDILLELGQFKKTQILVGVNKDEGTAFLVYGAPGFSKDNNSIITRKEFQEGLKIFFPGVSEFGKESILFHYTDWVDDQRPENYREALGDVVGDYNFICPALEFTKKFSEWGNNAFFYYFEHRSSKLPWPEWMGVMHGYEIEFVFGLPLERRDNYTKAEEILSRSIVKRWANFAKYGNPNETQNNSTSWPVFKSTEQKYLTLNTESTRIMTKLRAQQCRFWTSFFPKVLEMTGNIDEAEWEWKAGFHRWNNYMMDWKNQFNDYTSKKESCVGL

On to `CCCCCCSc1nc(-c2ccc(C)cc2)nn1C(=O)N(C)c1ccccc1`, for which the results for the pIC50 at Acetylcholinesterase [1] and against Hormone-sensitive lipase were less than 4.30 and 6.15, respectively.

Regarding `CCSc1nc(-c2ccc(OC)cc2)nn1C(=O)N(C)c1ccccc1`, the pIC50 was 5.96 on Acetylcholinesterase [1] and 6.52 at Hormone-sensitive lipase.

In the case of `CCOc1nn(-c2cccc(OCc3ccccc3)c2)c(=O)o1`, the pIC50 at Acetylcholinesterase [1] was 6.12; on Cholinesterase it was 6.04; against Hormone-sensitive lipase it was 5.96; in experiment [2], 4.82; in experiment [3], less than 5.00; in experiment [4], less than 5.00.

As for `CSc1nc(-c2ccc3ccccc3c2)nn1C(=O)N(C)C`, the values for the pIC50 at Acetylcholinesterase [1], on Cholinesterase and against Hormone-sensitive lipase were 7.30, 6.89 and 5.70, respectively.

Regarding `CSc1nc(-c2ccc(Cl)cc2)nn1C(=O)N1CCCCC1`, the pIC50 against Acetylcholinesterase [1] was 7.59; at Cholinesterase, 6.05; against Hormone-sensitive lipase, 7.00.

Regarding `CN(C(=O)n1nc(-c2ccc(Cl)cc2)nc1SCC1CC1)c1ccccc1`, on Acetylcholinesterase [5], the IC50 result is given as “Non classical inhibitor”. The pIC50 against Hormone-sensitive lipase is 7.21.

`CSc1nc(-c2ccc(C(F)(F)F)cc2)nn1C(=O)N(C)C`: the results for the negative logarithm of the IC50 (pIC50) at Acetylcholinesterase [1], at Cholinesterase and on Hormone-sensitive lipase were 6.30, 7.00 and 7.00, respectively.

`CCCCCCSc1nc(-c2ccc(Cl)cc2)nn1C(=O)N(C)c1ccccc1`: the pIC50 is less than 4.30 against Acetylcholinesterase [1] and 6.40 at Hormone-sensitive lipase.

Consider `CSc1nc(/C=C/c2ccccc2)nn1C(=O)N(C)C`, for which the pIC50 at Acetylcholinesterase [1] was greater than 8.00; against Cholinesterase it was 6.43; on Hormone-sensitive lipase, less than 4.30.

For `CSc1nc(-c2ccc(C)cc2)nn1C(=O)N(C)C`, the figures for the pIC50 against Acetylcholinesterase [1], against Cholinesterase and on Hormone-sensitive lipase were 6.10, 6.70 and 7.52, respectively.

Turning to `CSc1nc(-c2ccc(-c3ccccc3)cc2)nn1C(=O)N(C)C`, the pIC50 on Acetylcholinesterase [1] was 6.25; at Cholinesterase, 6.64; against Hormone-sensitive lipase it was 5.82.

As to `CCSc1nc(-c2ccc(OC)cc2)nn1C(=O)N1CCOCC1`, the pIC50 against Acetylcholinesterase [1] was less than 4.30; at Cholinesterase it was 5.40; on Hormone-sensitive lipase, 5.05.

Consider `COc1ccc(-c2nc(SC)n(C(=O)N(C)C)n2)cc1`, for which the pIC50 is 6.10 against Acetylcholinesterase [1], 6.39 on Cholinesterase and 6.05 against Hormone-sensitive lipase.

Consider `Cc1ccc(-c2nc(SCC(F)(F)F)n(C(=O)N(C)C)n2)cc1`, for which the pIC50 against Acetylcholinesterase [1] is 6.70; against Cholinesterase, 6.34; on Hormone-sensitive lipase it was 6.22.

On to `CSc1nc(-c2ccc(C)cc2)nn1C(=O)N(C)c1ccccc1`, for which the pIC50 is 5.62 at Acetylcholinesterase [1] and 7.00 against Hormone-sensitive lipase.

On to `CSc1nc(-c2ccc(C)cc2)nn1C(=O)N1CCOCC1`, for which the pIC50 against Acetylcholinesterase [1] was less than 4.30; on Cholinesterase, 5.70; against Hormone-sensitive lipase, 5.40.

As for `CCCCCCSc1nc(-c2ccc(Cl)cc2)nn1C(=O)N1CCCCC1`, the values for the pIC50 against Acetylcholinesterase [1], at Cholinesterase and on Hormone-sensitive lipase were greater than 8.00, less than 4.30 and less than 4.30, respectively.

Consider `CN(C(=O)n1nc(-c2ccc(Cl)cc2)nc1SCC(F)(F)F)c1ccccc1`, for which the pIC50 against Acetylcholinesterase [1] is less than 4.30; against Cholinesterase it was less than 4.30; against Hormone-sensitive lipase, 6.77; in experiment [2], less than 4.30; in experiment [3], less than 4.30; in experiment [4], less than 4.30.

Consider `CCCCCCSc1nc(-c2ccc(Cl)cc2)nn1C(=O)N1CCOCC1`, for which the pIC50 against Acetylcholinesterase [1], on Cholinesterase and at Hormone-sensitive lipase was less than 4.30 each time.

As for `CCCCCCSc1nc(-c2ccc(C)cc2)nn1C(=O)N(C)C`, the pIC50 against Acetylcholinesterase [1] was 6.70; at Cholinesterase, 6.52; on Hormone-sensitive lipase, less than 4.30.

Regarding `O=C(N1CCOCC1)n1nc(-c2ccc(Cl)cc2)nc1SCC(F)(F)F`, the pIC50 against Acetylcholinesterase [1] is less than 4.30; at Cholinesterase, less than 4.30; against Hormone-sensitive lipase, 5.05.

For `CCCSc1nc(-c2ccc(Cl)cc2)nn1C(=O)N(C)C`, the pIC50 is 6.52 against Acetylcholinesterase [1], 7.00 on Cholinesterase and 7.22 at Hormone-sensitive lipase.

On to `CCSc1nc(-c2ccc(Cl)cc2)nn1C(=O)N(C)C`, for which the negative-log IC50 (pIC50) at Acetylcholinesterase [1] is 7.25; against Cholinesterase, 7.30; on Hormone-sensitive lipase, 6.68.

On to `CSc1nc(-c2ccc(Cl)cc2)nn1C(=O)N1CCOCC1`, for which the results for the pIC50 at Acetylcholinesterase [1], on Cholinesterase and against Hormone-sensitive lipase were less than 4.30, 4.85 and 5.70, respectively.

As to `Cc1c(C(C)C)c(=O)on1C(=O)N1CCC[C@H](C)C1`, the pIC50 on Acetylcholinesterase [1] was 4.77; against Cholinesterase, less than 4.30; against Hormone-sensitive lipase, 6.77; in experiment [2], less than 4.30; in experiment [3], less than 4.30; in experiment [4], less than 4.30.

As for `CSc1nc(-c2ccc(OC(F)(F)F)cc2)nn1C(=O)N(C)C`, the negative logarithm of the IC50 (pIC50) on Acetylcholinesterase [1] is 6.10; at Cholinesterase, 6.70; against Hormone-sensitive lipase it was 7.00.

With `O=C(N1CCCCC1)n1nc(-c2ccc(Cl)cc2)nc1SCC(F)(F)F`, the negative logarithm of the IC50 (pIC50) against Acetylcholinesterase [1] is 6.52; on Cholinesterase, 6.00; at Hormone-sensitive lipase, 6.40.

With `CSc1nc(-c2ccc(Cl)cc2)nn1C(=O)N(C)C`, the pIC50 was 7.00 at Acetylcholinesterase [1], greater than 8.00 at Cholinesterase and 7.70 against Hormone-sensitive lipase.

On to `O=C(N1CCCCC1)n1nc(-c2ccc(Cl)cc2)nc1SCC1CC1`, for which the figures for the pIC50 at Acetylcholinesterase [1], against Cholinesterase and against Hormone-sensitive lipase were 7.00, 6.05 and 6.70, respectively.

For the compound `COc1nn(-c2ccc(NC(=O)c3ccc(C(C)(C)C)cc3)cc2)c(=O)o1`, the pIC50 was less than 4.30 at Acetylcholinesterase [1]; less than 4.30 against Cholinesterase; 7.64 against Hormone-sensitive lipase; 5.74 in experiment [2]; less than 5.00 in experiment [3]; 6.70 in experiment [4].

On to `CSc1nc(-c2ccc(Cl)cc2)nn1C(=O)N(C)c1ccccc1`, for which the pIC50 was 5.85 against Acetylcholinesterase [1] and 6.80 against Hormone-sensitive lipase.

As to `CSc1nc(-c2ccc(OC(F)(F)F)cc2)nn1C(=O)N(C)c1ccccc1`, the pIC50 against Acetylcholinesterase [1] is less than 4.30; at Cholinesterase, less than 4.30; on Hormone-sensitive lipase, 6.60; in experiment [2], less than 4.30; in experiment [3], less than 4.30; in experiment [4], less than 4.30.
